In ChEMBL document CHEMBL1153032, “Benzhydrylquinazolinediones: novel cytosolic phospholipase A2alpha inhibitors with improved physicochemical properties” (Bioorg Med Chem, 2009):
In brackets after ≈: the same amount, converted by molar mass.

Columns and labels:
[1] = Inhibition of cytosolic phospholipase A2alpha by GLU micelle assay
[2] = Aqueous solubility after 18 hrs at pH 7.4; assay type: physicochemical
Outline: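 Compound taken as 8 mg/mL DMSO stock; 13 µL added to 1.0 mL pH 7.4 buffer, mixed, left to settle 18 h at room temperature. Mixture filtered (0.2 µm), filtrate concentration read by UV plate reader. Solubility derived against a single-point standard.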

[3] = test system: MC9; assay: Inhibition of PGF2alpha production in arachidonic acid-stimulated mouse MC9 cells at 5 uM treated 15 mins before arachidonic acid challenge measured after 4 mins; assay type: functional
[4] = Lipophilicity, log D at pH 7.4; assay type: physicochemical; conditions: buffer
[5] = test system: MC9; assay: Inhibition of LTB4 production in DNP-BSA-stimulated mouse MC9 cells at 5 uM treated 15 mins before DNP-BSA challenge measured after 4 mins; assay type: functional
[6] = test system: MC9; assay: Inhibition of PGF2alpha production in DNP-BSA-stimulated mouse MC9 cells at 5 uM treated 15 mins before DNP-BSA challenge measured after 4 mins; assay type: functional
[7] = Permeability in buffer of pH 7.4 by PAMPA; assay type: ADME; conditions: read-out: permeability
Outline: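 PAMPA: 5 mg/mL DMSO stock diluted 200-fold in pH 7.4 universal buffer (25 µg/mL) and placed in donor wells. Filter membrane coated with phosphatidylcholine in dodecane (20 mg/mL); acceptor holds pH 7.4 buffer. Sandwich left 18 h at rt. Donor, acceptor and reference concentrations read by UV. Effective permeability (Pe) calculated; triplicate runs averaged. Verapamil and theophylline run as QC standards.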

[8] = test system: Blood; assay: Inhibition of TXB2 production in calcium ionophore A-23187-stimulated Sprague-Dawley rat whole blood after 10 mins; assay type: functional, tissue-based

SMILES	IC50 [1]	solubility at 18 h [2]	logD [4]	also measured
O=C(O)c1ccc(OCCn2c(=O)c3ccc(Cl)cc3n(C(c3ccccc3)c3ccccc3)c2=O)cc1	4 µM		3.3	inhibition at 5 µM [3]: 0%; inhibition at 5 µM [5]: 93%; inhibition at 5 µM [6]: 61%
O=C(O)c1ccc(OC/C=C/Cn2c(=O)n(C(c3ccccc3)c3ccccc3)c(=O)c3ccc(-n4cncn4)cc32)cc1	1.1 µM	> 100 µg/mL	1.4	Papp [7]: 1.6 ×10⁻⁶ cm/s; inhibition at 5 µM [3]: -28%; inhibition at 5 µM [5]: 100%; inhibition at 5 µM [6]: 102%; IC50 [8]: 11 µM
O=C(O)c1ccc(OCCn2c(=O)c3ccccc3n(C(c3ccccc3)c3ccccc3)c2=O)cc1	10 µM			
O=C(O)c1ccc(OC/C=C/Cn2c(=O)n(C(c3ccccc3)c3ccccc3)c(=O)c3ccc(Oc4ccccc4)cc32)cc1	1.6 µM	15 µg/mL (≈ 24.6 µM)	4.8	
O=C(O)Cc1ccc(Cn2c(=O)n(C(c3ccccc3)c3ccccc3)c(=O)c3ccccc32)cc1	260 µM			
Nc1ccc2c(=O)n(C(c3ccccc3)c3ccccc3)c(=O)n(C/C=C/COc3ccc(C(=O)O)cc3)c2c1	9 µM	> 100 µg/mL	1.7	Papp [7]: 0.4 ×10⁻⁶ cm/s
O=C(O)c1ccc(OC/C=C\Cn2c(=O)n(C(c3ccccc3)c3ccccc3)c(=O)c3cc(Br)ccc32)cc1	30 µM			
Cc1cccc(C)c1CS(=O)(=O)NCCc1c(CCCc2ccc(C(=O)O)cc2)c2cc(Cl)ccc2n1C(c1ccccc1)c1ccccc1	0.014 µM			
Cc1c(CCOc2ccc(C(=O)O)cc2)c2cc(Cl)ccc2n1C(c1ccccc1)c1ccccc1	3 µM		6.1	inhibition at 5 µM [3]: -8%; inhibition at 5 µM [5]: 96%; inhibition at 5 µM [6]: 81%
COc1ccc2c(=O)n(C(c3ccccc3)c3ccccc3)c(=O)n(C/C=C/COc3ccc(C(=O)O)cc3)c2c1	3 µM	40 µg/mL (≈ 72.9 µM)	2.8	Papp [7]: 1.8 ×10⁻⁶ cm/s; inhibition at 5 µM [3]: -98%; inhibition at 5 µM [5]: 99%; inhibition at 5 µM [6]: 74%; IC50 [8]: 9 µM
O=C(O)c1ccc(OC/C=C/Cn2c(=O)n(C(c3ccccc3)c3ccccc3)c(=O)c3ccc([N+](=O)[O-])cc32)cc1	1 µM	34 µg/mL (≈ 60.3 µM)	2.4	Papp [7]: 2.6 ×10⁻⁶ cm/s; inhibition at 5 µM [3]: -12%; inhibition at 5 µM [5]: 97%; inhibition at 5 µM [6]: 30%; IC50 [8]: 13 µM
CS(=O)(=O)c1ccc2c(=O)n(C(c3ccccc3)c3ccccc3)c(=O)n(C/C=C/COc3ccc(C(=O)O)cc3)c2c1	15 µM	> 100 µg/mL	1.4	Papp [7]: 0.3 ×10⁻⁶ cm/s
O=C(O)c1ccc(OC/C=C/Cn2c(=O)n(C(c3ccccc3)c3ccccc3)c(=O)c3ccc(N4CCOCC4)cc32)cc1	2.2 µM	48 µg/mL (≈ 79.5 µM)	2.5	Papp [7]: 1 ×10⁻⁶ cm/s
O=C(O)c1ccc(OC/C=C/Cn2c(=O)n(C(c3ccccc3)c3ccccc3)c(=O)c3ccc(N4CCSCC4)cc32)cc1	2.4 µM		3.6	
O=C(O)c1ccc(OC/C=C\Cn2c(=O)n(C(c3ccccc3)c3ccccc3)c(=O)c3ccc(Cl)cc32)cc1	30 µM			
O=C(O)c1ccc(OC/C=C/Cn2c(=O)n(C(c3ccccc3)c3ccccc3)c(=O)c3cc(Br)ccc32)cc1	9 µM			
O=C(O)c1ccc(OC/C=C/Cn2c(=O)n(C(c3ccccc3)c3ccccc3)c(=O)c3ccccc32)cc1	3 µM			inhibition at 5 µM [5]: 97%; inhibition at 5 µM [6]: 52%; IC50 [8]: 14 µM
O=C(O)c1ccc(OC/C=C/Cn2c(=O)n(C(c3ccccc3)c3ccccc3)c(=O)c3ccc(Cl)cc32)cc1	1 µM			inhibition at 5 µM [3]: -45%; inhibition at 5 µM [5]: 98%; inhibition at 5 µM [6]: 99%; IC50 [8]: 11 µM
O=C(O)COc1ccc(Cn2c(=O)n(C(c3ccccc3)c3ccccc3)c(=O)c3ccccc32)cc1	360 µM			
O=C(O)c1ccc(OC/C=C\Cn2c(=O)n(C(c3ccccc3)c3ccccc3)c(=O)c3ccccc32)cc1	44 µM			
O=C(O)CCCOc1ccc(Cn2c(=O)n(C(c3ccccc3)c3ccccc3)c(=O)c3ccccc32)cc1	40 µM			
O=C(O)c1ccc(OCCn2c(=O)n(C(c3ccccc3)c3ccccc3)c(=O)c3ccc(Cl)cc32)cc1	10 µM			
O=C(O)c1ccc(OC/C=C\Cn2c(=O)c3ccccc3n(C(c3ccccc3)c3ccccc3)c2=O)cc1	25 µM	37 µg/mL (≈ 71.4 µM)		
O=C(O)c1ccc(OC/C=C/Cn2c(=O)n(C(c3ccccc3)c3ccccc3)c(=O)c3cc(F)ccc32)cc1	6 µM			

Continued, in another order:

IC50 [1]	solubility at 18 h [2]	logD [4]	SMILES	also measured
10 µM			O=C(O)c1ccc(OC/C=C/Cn2c(=O)n(C(c3ccccc3)c3ccccc3)c(=O)c3cc(Cl)ccc32)cc1	
60 µM	51 µg/mL (≈ 92.2 µM)		O=C(O)c1ccc(OC/C=C\Cn2c(=O)c3ccc(Cl)cc3n(C(c3ccccc3)c3ccccc3)c2=O)cc1	
50 µM			O=C(O)c1ccc(OCCCn2c(=O)n(C(c3ccccc3)c3ccccc3)c(=O)c3ccccc32)cc1	
5.6 µM	42 µg/mL (≈ 78.3 µM)		O=C(O)c1ccc(OC/C=C/Cn2c(=O)c3cc(F)ccc3n(C(c3ccccc3)c3ccccc3)c2=O)cc1	
12 µM			O=C(O)Cc1ccc(Cn2c(=O)c3cc(Br)ccc3n(C(c3ccccc3)c3ccccc3)c2=O)cc1	
4.5 µM	28 µg/mL (≈ 50.6 µM)		O=C(O)c1ccc(OC/C=C/Cn2c(=O)c3ccc(Cl)cc3n(C(c3ccccc3)c3ccccc3)c2=O)cc1	
2.8 µM	40 µg/mL (≈ 75.1 µM)	3.2	Cc1ccc2c(=O)n(C(c3ccccc3)c3ccccc3)c(=O)n(C/C=C/COc3ccc(C(=O)O)cc3)c2c1	Papp [7]: 2 ×10⁻⁶ cm/s
47 µM			O=C(O)c1ccc(OCCCCCCn2c(=O)n(C(c3ccccc3)c3ccccc3)c(=O)c3ccccc32)cc1	
2.1 µM		4.8	O=C(O)c1ccc(OC/C=C/Cn2c(=O)n(C(c3ccccc3)c3ccccc3)c(=O)c3ccc(Sc4ccccc4)cc32)cc1	
90 µM			O=C(O)c1ccc(Cn2c(=O)c3cc(Cl)ccc3n(C(c3ccccc3)c3ccccc3)c2=O)cc1	
71 µM			O=C(O)c1ccc(OCCCCCCCn2c(=O)n(C(c3ccccc3)c3ccccc3)c(=O)c3ccccc32)cc1	
100 µM			O=C(O)c1cccc(OC/C=C/Cn2c(=O)n(C(c3ccccc3)c3ccccc3)c(=O)c3ccc(Cl)cc32)c1	
1.8 µM	30 µg/mL (≈ 45.5 µM)	3.3	COC(=O)C1CCN(c2ccc3c(=O)n(C(c4ccccc4)c4ccccc4)c(=O)n(C/C=C/COc4ccc(C(=O)O)cc4)c3c2)CC1	Papp [7]: 1 ×10⁻⁶ cm/s
2 µM	26 µg/mL (≈ 46 µM)	3.2	CSc1ccc2c(=O)n(C(c3ccccc3)c3ccccc3)c(=O)n(C/C=C/COc3ccc(C(=O)O)cc3)c2c1	Papp [7]: 4.5 ×10⁻⁶ cm/s
2 µM	51 µg/mL (≈ 98.3 µM)		O=C(O)c1ccc(OC/C=C/Cn2c(=O)c3ccccc3n(C(c3ccccc3)c3ccccc3)c2=O)cc1	inhibition at 5 µM [3]: -15%; inhibition at 5 µM [5]: 98%; inhibition at 5 µM [6]: 61%; IC50 [8]: 12 µM
1.4 µM		2.9	O=C(O)c1ccc(OC/C=C/Cn2c(=O)n(C(c3ccccc3)c3ccccc3)c(=O)c3ccc(F)cc32)cc1	inhibition at 5 µM [3]: -27%; inhibition at 5 µM [5]: 99%; inhibition at 5 µM [6]: 83%; IC50 [8]: 6 µM
0.04 µM			O=C(O)c1ccc(CCCc2c(CCNS(=O)(=O)Cc3ccc(Cl)c(Cl)c3)n(C(c3ccccc3)c3ccccc3)c3ccc(Cl)cc23)cc1 [EFIPLADIB]	
> 100 µM			O=C(O)c1ccc(OCCn2c(=O)c3ccccc3n(Cc3ccccc3)c2=O)cc1	
80 µM			O=C(O)c1ccc(Cn2c(=O)c3ccc(Cl)cc3n(C(c3ccccc3)c3ccccc3)c2=O)cc1	
120 µM			O=C(O)C1CC1Cn1c(=O)c2cc(Br)ccc2n(C(c2ccccc2)c2ccccc2)c1=O (stereo unspecified)	
2.5 µM			O=C(O)c1ccc(OCCCCn2c(=O)n(C(c3ccccc3)c3ccccc3)c(=O)c3ccc(Cl)cc32)cc1	
40 µM			O=C(O)c1ccc(OC/C=C\Cn2c(=O)n(C(c3ccccc3)c3ccccc3)c(=O)c3cc(F)ccc32)cc1	
30 µM			O=C(O)c1ccc(OCCCCCn2c(=O)n(C(c3ccccc3)c3ccccc3)c(=O)c3ccccc32)cc1	
40 µM			O=C(O)c1ccc(OC/C=C\Cn2c(=O)n(C(c3ccccc3)c3ccccc3)c(=O)c3cc(Cl)ccc32)cc1	
140 µM			O=C(O)Cc1coc(-c2ccc(Cn3c(=O)n(C(c4ccccc4)c4ccccc4)c(=O)c4ccccc43)cc2)n1	
